Reference: ChEMBL document CHEMBL3612027, “Substrate-guided optimization of the syringolins yields potent proteasome inhibitors with activity against leukemia cell lines” (Bioorg Med Chem, 2015)

Experiments:
Format in all cases: functional
UACC-62 = test: Cytotoxicity against human UACC62 cells assessed as cell growth at 10 uM after 48 hrs relative to control; conditions: UACC-62, 48 h, read-out: Activity
Outline: (§1)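 Submitted to the National Cancer Institute for a single-dose screen at 10 micromolar against 60 cancer cell lines. Growth is expressed relative to negative-control cultures.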

SN12C = test: Cytotoxicity against human SN12C cells assessed as cell growth at 10 uM after 48 hrs relative to control; conditions: read-out: Activity; outline: as §1
SF-268 = test: Cytotoxicity against human SF268 cells assessed as cell growth at 10 uM after 48 hrs relative to control; conditions: SF-268, 48 h, read-out: Activity
Outline: (§2)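 Run at the National Cancer Institute as a single-dose screen across its 60-cell-line cancer panel. Compound was tested at 10 micromolar, and growth was expressed as a percentage of negative-control cultures.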

MOLT-4 [1] = test: Cytotoxicity against human MOLT4 cells after 48 hrs; conditions: MOLT-4, 48 h
786-0 = test: Cytotoxicity against human 786-0 cells assessed as cell growth at 10 uM after 48 hrs relative to control; conditions: 786-0, 48 h, read-out: Activity; outline: as §2
IGROV-1 = test: Cytotoxicity against human IGROV1 cells assessed as cell growth at 10 uM after 48 hrs relative to control; conditions: IGROV-1, 48 h, read-out: Activity; outline: as §2
SNB-75 = test: Cytotoxicity against human SNB75 cells assessed as cell growth at 10 uM after 48 hrs relative to control; conditions: SNB-75, 48 h, read-out: Activity; outline: as §1
HCT-15 = test: Cytotoxicity against human HCT15 cells assessed as cell growth at 10 uM after 48 hrs relative to control; conditions: HCT-15, 48 h, read-out: Activity; outline: as §2
SW-620 = test: Cytotoxicity against human SW620 cells assessed as cell growth at 10 uM after 48 hrs relative to control; conditions: SW-620, 48 h, read-out: Activity; outline: as §1
KM12 = test: Cytotoxicity against human KM12 cells assessed as cell growth at 10 uM after 48 hrs relative to control; conditions: KM12, 48 h, read-out: Activity; outline: as §2
MDA-MB-435 = test: Cytotoxicity against human MDA-MB-435 cells assessed as cell growth at 10 uM after 48 hrs relative to control; conditions: MDA-MB-435, 48 h, read-out: Activity; outline: as §2
SF-539 = test: Cytotoxicity against human SF539 cells assessed as cell growth at 10 uM after 48 hrs relative to control; conditions: SF-539, 48 h, read-out: Activity; outline: as §2
HL-60(TB) = test: Cytotoxicity against human HL-60(TB) cells assessed as cell growth at 10 uM after 48 hrs relative to control; conditions: HL-60, 48 h, read-out: Activity
Outline: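 Run at the NCI as a single-dose screen: each compound at 10 micromolar across the 60-cancer-cell-line panel. Growth of each cell line in compound-containing media was expressed relative to negative-control cultures.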

M14 = test: Cytotoxicity against human M14 cells assessed as cell growth at 10 uM after 48 hrs relative to control; conditions: M14, 48 h, read-out: Activity; outline: as §2
MOLT-4 [2] = test: Cytotoxicity against human MOLT4 cells assessed as cell growth at 10 uM after 48 hrs relative to control; conditions: MOLT-4, 48 h, read-out: Activity; outline: as §2
HCC 2998 = test: Cytotoxicity against human HCC2998 cells assessed as cell growth at 10 uM after 48 hrs relative to control; conditions: HCC 2998, 48 h, read-out: Activity; outline: as §2
COLO 205 = test: Cytotoxicity against human COLO205 cells assessed as cell growth at 10 uM after 48 hrs relative to control; conditions: COLO 205, 48 h, read-out: Activity; outline: as §2
T47D = test: Cytotoxicity against human T47D cells assessed as cell growth at 10 uM after 48 hrs relative to control; conditions: read-out: Activity; outline: as §1
OVCAR-3 = test: Cytotoxicity against human OVCAR3 cells assessed as cell growth at 10 uM after 48 hrs relative to control; conditions: OVCAR-3, 48 h, read-out: Activity; outline: as §2
UO-31 = test: Cytotoxicity against human UO31 cells assessed as cell growth at 10 uM after 48 hrs relative to control; conditions: UO-31, 48 h, read-out: Activity; outline: as §1
CCRF-CEM = test: Cytotoxicity against human CCRF-CEM cells assessed as cell growth at 10 uM after 48 hrs relative to control; conditions: read-out: Activity; outline: as §2
MCF7 = test: Cytotoxicity against human MCF7 cells assessed as cell growth at 10 uM after 48 hrs relative to control; conditions: MCF7, 48 h, read-out: Activity; outline: as §2
TK-10 = test: Cytotoxicity against human TK10 cells assessed as cell growth at 10 uM after 48 hrs relative to control; conditions: TK-10, 48 h, read-out: Activity; outline: as §1
NCI-H322M = test: Cytotoxicity against human NCI-H322M cells assessed as cell growth at 10 uM after 48 hrs relative to control; conditions: read-out: Activity; outline: as §2
ACHN = test: Cytotoxicity against human ACHN cells assessed as cell growth at 10 uM after 48 hrs relative to control; conditions: read-out: Activity; outline: as §2
OVCAR-8 = test: Cytotoxicity against human OVCAR8 cells assessed as cell growth at 10 uM after 48 hrs relative to control; conditions: OVCAR-8, 48 h, read-out: Activity; outline: as §2
K562 = test: Cytotoxicity against human K562 cells after 48 hrs; conditions: K562, 48 h
PC-3 = test: Cytotoxicity against human PC3 cells assessed as cell growth at 10 uM after 48 hrs relative to control; conditions: PC-3, 48 h, read-out: Activity; outline: as §2
HT-29 = test: Cytotoxicity against human HT-29 cells assessed as cell growth at 10 uM after 48 hrs relative to control; conditions: HT-29, 48 h, read-out: Activity; outline: as §2
BT-549 = test: Cytotoxicity against human BT549 cells assessed as cell growth at 10 uM after 48 hrs relative to control; conditions: BT-549, 48 h, read-out: Activity; outline: as §2
U-251 = test: Cytotoxicity against human U251 cells assessed as cell growth at 10 uM after 48 hrs relative to control; conditions: U-251, 48 h, read-out: Activity; outline: as §1
Malme-3M = test: Cytotoxicity against human MALME-3M cells assessed as cell growth at 10 uM after 48 hrs relative to control; conditions: read-out: Activity; outline: as §2
NCI-H23 = test: Cytotoxicity against human NCI-H23 cells assessed as cell growth at 10 uM after 48 hrs relative to control; conditions: NCI-H23, 48 h, read-out: Activity; outline: as §2
HCT-116 = test: Cytotoxicity against human HCT116 cells assessed as cell growth at 10 uM after 48 hrs relative to control; conditions: HCT-116, 48 h, read-out: Activity; outline: as §2
[3] = Cytotoxicity against human Hs578T cells assessed as cell growth at 10 uM after 48 hrs relative to control; conditions: Hs-578T, read-out: Activity; outline: as §2
A549 = test: Cytotoxicity against human A549 cells assessed as cell growth at 10 uM after 48 hrs relative to control; conditions: A549, 48 h, read-out: Activity; outline: as §2
HL-60 = test: Cytotoxicity against human HL60 cells after 48 hrs; conditions: HL-60, 48 h
SR = test: Cytotoxicity against human SR cells after 48 hrs
Outline: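 Dose-dependent growth inhibition was assessed at the National Cancer Institute against its cancer cell line panel as a follow-up to the 10 micromolar single-dose screen.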

COC(=O)[C@@H](NC(=O)N[C@@H](Cc1ccccc1)C(=O)N[C@H]1CCCCNC(=O)/C=C/[C@H](Cc2c[nH]c3ccccc23)NC1=O)C(C)C
growth at 10 µM (UACC-62): 79.3% | growth at 10 µM (SN12C): 80.1% | growth at 10 µM (SF-268): 78.8% | GI50 (MOLT-4 [1]): 0.599 µM | growth at 10 µM (786-0): 99.7% | growth at 10 µM (IGROV-1): 61.4% | growth at 10 µM (SNB-75): 33% | growth at 10 µM (HCT-15): 110% | growth at 10 µM (SW-620): 87.7% | growth at 10 µM (KM12): 94.6% | growth at 10 µM (MDA-MB-435): 1.21% | growth at 10 µM (SF-539): 17.5% | growth at 10 µM (HL-60(TB)): 55.3% | growth at 10 µM (M14): 101% | growth at 10 µM (MOLT-4 [2]): 13.9% | growth at 10 µM (HCC 2998): 91.8% | growth at 10 µM (COLO 205): 94% | growth at 10 µM (T47D): 34.4% | growth at 10 µM (OVCAR-3): 15.7% | growth at 10 µM (UO-31): 84% | growth at 10 µM (CCRF-CEM): 58.2% | growth at 10 µM (MCF7): 40.3% | growth at 10 µM (TK-10): 101% | growth at 10 µM (NCI-H322M): 99.4% | growth at 10 µM (ACHN): 101% | growth at 10 µM (OVCAR-8): 98.9% | GI50 (K562): 2.94 µM | growth at 10 µM (PC-3): 103% | growth at 10 µM (HT-29): 29.7% | growth at 10 µM (BT-549): 26.6% | growth at 10 µM (U-251): 63.9% | growth at 10 µM (Malme-3M): 94% | growth at 10 µM (NCI-H23): 78.1% | growth at 10 µM (HCT-116): 76.4% | growth at 10 µM [3]: 58.2% | growth at 10 µM (A549): 95.5% | GI50 (HL-60): 1.29 µM | GI50 (SR): 0.453 µM

COC(=O)[C@@H](NC(=O)N[C@@H](Cc1ccccc1)C(=O)N[C@H]1CCCCNC(=O)/C=C/[C@H](C(C)C)NC1=O)C(C)C
growth at 10 µM (UACC-62): 29% | growth at 10 µM (SN12C): 75.6% | growth at 10 µM (SF-268): 30% | growth at 10 µM (786-0): 97.5% | growth at 10 µM (IGROV-1): 45.1% | growth at 10 µM (SNB-75): -27.8% | growth at 10 µM (HCT-15): 94.2% | growth at 10 µM (SW-620): 38.5% | growth at 10 µM (KM12): 30.5% | growth at 10 µM (MDA-MB-435): -59.9% | growth at 10 µM (SF-539): 5.04% | growth at 10 µM (HL-60(TB)): 62.5% | growth at 10 µM (M14): 86.6% | growth at 10 µM (MOLT-4 [2]): 49.2% | growth at 10 µM (HCC 2998): 52.8% | growth at 10 µM (COLO 205): 78.5% | growth at 10 µM (T47D): -3.59% | growth at 10 µM (OVCAR-3): 1.28% | growth at 10 µM (UO-31): 94.7% | growth at 10 µM (CCRF-CEM): 55.1% | growth at 10 µM (MCF7): 43.8% | growth at 10 µM (TK-10): 93.6% | growth at 10 µM (NCI-H322M): 94.2% | growth at 10 µM (ACHN): 102% | growth at 10 µM (OVCAR-8): 92.3% | growth at 10 µM (PC-3): 75% | growth at 10 µM (HT-29): 31.1% | growth at 10 µM (BT-549): 29.6% | growth at 10 µM (U-251): 17.4% | growth at 10 µM (Malme-3M): 77% | growth at 10 µM (NCI-H23): 44.1% | growth at 10 µM (HCT-116): 26.5% | growth at 10 µM [3]: 40.9% | growth at 10 µM (A549): 77.4%
